These results are taken from ChEMBL document CHEMBL4382232, “Grayanane Diterpenoid Glucosides from the Leaves of Rhododendron micranthum and Their Bioactivities Evaluation” (2018).

In one assay the test system is RAW264.7. Kind of assay: Anti-inflammatory activity in mouse RAW264.7 cells assessed as inhibition of LPS-induced NO production at 40 uM. Format: functional, cell-based.
In another assay the test system is MCF7. Kind of assay: Cytotoxicity against human MCF7 cells at 40 uM after 48 hrs by MTT assay. The assay is classed as functional, cell-based. On the technique in general: Tetrazolium dyes change colour on reduction, which living cells bring about.
The test system of the next assay is SW480. Briefly: Cytotoxicity against human SW480 cells at 40 uM after 48 hrs by MTT assay. Format: functional, cell-based.
The subject of another assay is SMMC-7721. Kind of assay: Cytotoxicity against human SMMC7721 cells at 40 uM after 48 hrs by MTT assay. Format: functional, cell-based.
The next assay deals with A549. Kind of assay: Cytotoxicity against human A549 cells at 40 uM after 48 hrs by MTT assay. Format: functional, cell-based.
For a further assay, the system named is HL-60. Kind of assay: Cytotoxicity against human HL60 cells at 40 uM after 48 hrs by MTT assay. Format: functional, cell-based.
Assay [1] has as its target T1, Tyrosine-protein phosphatase non-receptor type 1 (Homo sapiens) (UniProt P18031).
T1 sequence (whole entry): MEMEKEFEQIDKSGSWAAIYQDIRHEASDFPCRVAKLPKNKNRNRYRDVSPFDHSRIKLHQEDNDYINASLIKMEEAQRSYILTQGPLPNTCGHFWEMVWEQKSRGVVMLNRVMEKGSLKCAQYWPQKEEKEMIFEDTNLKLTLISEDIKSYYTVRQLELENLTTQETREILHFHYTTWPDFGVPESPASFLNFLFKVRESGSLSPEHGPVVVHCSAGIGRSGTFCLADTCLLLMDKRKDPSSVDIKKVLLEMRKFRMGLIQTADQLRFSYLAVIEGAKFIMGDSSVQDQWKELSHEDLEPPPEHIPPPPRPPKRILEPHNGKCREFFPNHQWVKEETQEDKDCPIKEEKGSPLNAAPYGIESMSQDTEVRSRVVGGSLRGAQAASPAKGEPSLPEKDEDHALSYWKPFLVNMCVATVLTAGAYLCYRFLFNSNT
Briefly: Inhibition of recombinant human PTP1B at 40 uM using pNPP as substrate preincubated for 10 mins followed by substrate addition and measured after 30 mins at 5 mins time interval for 30 mins.

Another assay deals with Mus musculus. Kind of assay: Antinociceptive activity in Kunming mouse model of acetic-acid-induced writhing assessed as inhibition of writhing numbers at 5 mg/kg measured for 30 mins relative to control. Format: functional. The settings on record: for inhibition in vivo at 5 mg/kg: 0.5 h. The method in brief:
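Acetic-acid-induced writhing model in Kunming mice (10 per group); doses 0.2, 1.0 and 5.0 mg/kg; vehicle-treated and morphine positive-control groups; inhibition of writhing relative to vehicle; mean ± SEM; one-way ANOVA with Bonferroni test. Animal work approved by institutional ethics committee.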
For orientation: In writhing tests, fewer writhes than in controls are read as antinociception.

Calls of active or inactive are those of the source. No cut-off for these calls is given here.

The inhibition in vivo is the drop in the measured response relative to a control, in per cent.

As to `C=C1[C@@H]2CC[C@@H]3[C@@H](OC(C)=O)[C@@]2(C[C@@H](O)[C@@]2(O)[C@H]1C[C@H](O)C2(C)C)C[C@@]3(C)O[C@@H]1O[C@H](CO)[C@@H](O)[C@H](O)[C@H]1O`, the inhibition entry (in the assay with RAW264.7; in assay [1]) was “inactive” in each case. The result in the assay on MCF7, with SW480, in the assay on SMMC-7721, with A549 and with HL-60 was inactive. Moreover, the inhibition in vivo at 5 mg/kg in the assay with Mus musculus is > 50%.
`C=C1[C@@H]2CC[C@@H]3[C@@H](OC(C)=O)[C@@]2(C[C@@H](O)[C@@]2(O)[C@H]1C[C@H](O[C@@H]1O[C@H](CO)[C@@H](O)[C@H](O)[C@H]1O)C2(C)C)C[C@@]3(C)O`: the inhibition result (with RAW264.7; in assay [1]) was “inactive” each time. The result in the assay on MCF7, with SW480, in the assay with SMMC-7721, in the assay on A549 and in the assay with HL-60 was inactive. The inhibition result in the assay on Mus musculus was “Active”.
For the compound `C[C@H]1[C@@H]2C[C@H](O[C@@H]3O[C@H](CO)[C@@H](O)[C@H](O)[C@H]3O)C(C)(C)[C@]23O[C@]12CC[C@@H]1C[C@@]2(C[C@H]3O)C[C@@]1(C)O`, the inhibition entry (with RAW264.7; in assay [1]) was “inactive” in each case. Also, the result in the assay with MCF7, in the assay on SW480, in the assay on SMMC-7721, in the assay on A549 and with HL-60 was inactive. Also, the inhibition result with Mus musculus is “Active”.
As to `C=C1[C@@H]2CC[C@@H]3C[C@@]2(C[C@@H](O)[C@@]2(O)[C@H]1C[C@H](O)C2(C)C)C[C@@]3(C)O[C@@H]1O[C@H](CO)[C@@H](O)[C@H](O)[C@H]1O`, the inhibition result (in the assay with RAW264.7; in assay [1]) was “inactive” each time. The result in the assay on MCF7, with SW480, in the assay on SMMC-7721, in the assay on A549 and with HL-60 was inactive. In the assay on Mus musculus, the inhibition in vivo at 5 mg/kg is > 50%.
Regarding `CC1(C)[C@@H](O[C@@H]2O[C@H](CO)[C@@H](O)[C@H](O)[C@H]2O)C[C@H]2[C@](C)(O)[C@@H]3CC[C@@H]4[C@@H](O)[C@@]3(C[C@@H](O)[C@@]21O)C[C@@]4(C)O`, the inhibition entry (in the assay on RAW264.7; in assay [1]) was “inactive” in each case. The result in the assay on MCF7, with SW480, with SMMC-7721, in the assay on A549 and with HL-60 was inactive. The inhibition in vivo at 5 mg/kg with Mus musculus is > 50%.
As for `CC1=C2CC[C@@H]3[C@@H](O)[C@@]2(C[C@@H](O)[C@@]2(O)[C@H]1C[C@H](O[C@@H]1O[C@H](CO)[C@@H](O)[C@H](O)[C@H]1O)C2(C)C)C[C@@]3(C)O`, the inhibition entry (in the assay with RAW264.7; in assay [1]) was “inactive” throughout. Also, the result in the assay with MCF7, with SW480, in the assay on SMMC-7721, in the assay on A549 and in the assay on HL-60 was inactive. Further, in the assay on Mus musculus, the inhibition in vivo at 5 mg/kg was > 50%.
As to `C=C1[C@H]2C[C@H](O[C@@H]3O[C@H](CO)[C@@H](O)[C@H](O)[C@H]3O)C(C)(C)[C@@]2(O)[C@H](O)C[C@@]23C[C@@H](CC[C@@H]12)[C@](C)(O)C3`, the inhibition result (with RAW264.7; in assay [1]; in the assay on Mus musculus) was “inactive” in each case. For the same compound, the outcome in the assay on MCF7, with SW480, in the assay with SMMC-7721, with A549 and with HL-60 was inactive.
